Assay results gathered from unrelated publications.
Lines come from different studies, so protocols differ.
HTR2C: 5-hydroxytryptamine receptor 2C (HTR2C, Homo sapiens, UniProt P28335)

For COc1cc(CCNC(C)c2ccccc2O)c(OC)cc1Br (stereo not drawn), the Emax was 92% (HTR2C; calcium signal, agonist).
COc1cc2c(cc1OC)-c1c(OC)c(OC)cc3c1[C@H](C2)N(C)CC3 has an inhibition of 79% (HTR2C; ligand displacement, radioligand; 10 µM).
The inhibition of Nc1ncnc2c1ncn2[C@@H]1O[C@H](C[C@@H](N)CC[C@H](N)C(=O)O)[C@@H](O)[C@H]1O is reported as 61.8% (mRNA cap guanine-N(7) methyltransferase (RNMT, Homo sapiens, UniProt O43148); enzyme activity, inhibitor; 12.5 µM).
For O=P(O)(O)O[C@H]1[C@H](OP(=O)(O)O)[C@@H](OP(=O)(O)O)[C@H](OP(=O)(O)O)[C@@H](OP(=O)(O)O)[C@H]1OP(=O)(O)O, the residence time was 0.4 min (Toxin B (tcdB, Clostridioides difficile, UniProt P18177); binding, ITC).
COc1cc(CCNCc2ccccc2O)c(OC)cc1C#N has an Emax of 122% (HTR2C; G protein activation, agonist, BRET).
COc1cc2c3c(c1OC)-c1c(OC)ccc(Cl)c1CC3N(C)CC2 (racemic) has an inhibition of 80% (HTR2C; ligand displacement, radioligand; 10 µM).
COc1cc(CCNC(C)c2ccccc2)c(OC)cc1C#N (stereo not drawn) gave an Emax of 41% (HTR2C; calcium signal, agonist).
CC(C)CC(=O)OC[C@H]1O[C@@](C#N)(c2ccc3c(N)ncnn23)[C@H](O)[C@@H]1O gave an inhibition of -2% (B2 bradykinin receptor (BDKRB2, Homo sapiens, UniProt P30411); cell-free assay; 20 µM).
The remaining binding of [2H]c1c([2H])c([C@]2([2H])CCCN2C(=O)C(C)(C)Oc2ccc3cn[nH]c3c2)c([2H])c([2H])c1C([2H])([2H])[2H] is reported as 57% (Tyrosine-protein kinase receptor TYRO3 (TYRO3, Homo sapiens, UniProt Q06418); binding, competition with immobilised ligand; 1 µM).
